Assay results gathered from unrelated publications.
Each line is one published result; the experiments were not run side by side.
Target: Inhibitor of nuclear factor kappa-B kinase subunit epsilon (IKBKE, Homo sapiens, UniProt Q14164)
Residues used in one study (Q14164 1-716): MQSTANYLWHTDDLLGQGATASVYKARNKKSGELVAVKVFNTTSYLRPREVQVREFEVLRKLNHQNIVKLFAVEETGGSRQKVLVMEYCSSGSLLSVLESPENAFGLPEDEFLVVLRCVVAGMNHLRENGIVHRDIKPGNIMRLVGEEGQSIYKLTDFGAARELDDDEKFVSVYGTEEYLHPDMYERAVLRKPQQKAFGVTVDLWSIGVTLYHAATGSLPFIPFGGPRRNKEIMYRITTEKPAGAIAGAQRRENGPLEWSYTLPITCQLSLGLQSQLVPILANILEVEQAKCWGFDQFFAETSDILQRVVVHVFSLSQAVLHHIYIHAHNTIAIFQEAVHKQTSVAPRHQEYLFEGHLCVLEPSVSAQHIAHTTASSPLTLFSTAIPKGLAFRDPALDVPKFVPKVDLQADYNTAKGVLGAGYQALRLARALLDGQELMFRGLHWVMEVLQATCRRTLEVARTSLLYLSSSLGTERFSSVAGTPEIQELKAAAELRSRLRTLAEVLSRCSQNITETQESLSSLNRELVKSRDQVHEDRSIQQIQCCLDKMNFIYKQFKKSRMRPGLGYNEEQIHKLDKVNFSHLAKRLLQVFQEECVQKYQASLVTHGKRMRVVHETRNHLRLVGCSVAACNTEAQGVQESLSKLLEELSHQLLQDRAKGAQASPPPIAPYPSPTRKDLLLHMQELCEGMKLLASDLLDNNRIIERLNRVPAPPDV

CCS(=O)(=O)c1cc2cc(C[C@@](O)(CC(C)(C)c3ccc(F)cc3C(N)=O)C(F)(F)F)[nH]c2cn1 — remaining binding (cell-free assay, competition with immobilised ligand; 1 µM): 83%
COc1cnc(Nc2cccc(S(N)(=O)=O)c2)nc1N1CCN(c2ccccc2)C(=O)C1 — remaining binding (binding, competition with immobilised ligand; 1 µM): 50%
CNC(=O)Nc1ccc2c(c1)CC[C@@]21OC(=O)N(CC(=O)N(Cc2ccc(F)cc2)[C@@H](C)C(F)(F)F)C1=O — remaining binding (cell-free assay, competition with immobilised ligand; 1 µM): 51%
CN(C)c1nccc(-c2cnn3ncccc23)n1 — remaining binding (binding; 1 µM): 89%
O=C(c1ccc(Nc2ncc(Cl)c(-c3cc4ccccc4s3)n2)cc1)N1CCC(N2CCCC2)CC1 — remaining binding (binding, competition with immobilised ligand; 1 µM): 21%
COc1ncc2cc3ccccc3nc2c1C#N — remaining binding (cell-free assay, competition with immobilised ligand; 5 µM): 97%
F[C@@H]1CCN(c2nccc(-c3cnn4ncccc34)n2)C1 — remaining binding (binding; 1 µM): 100%
COc1cnc(Nc2cccc(S(N)(=O)=O)c2)nc1N1CCN(c2ccccc2)CC1 — remaining binding (binding, competition with immobilised ligand; 1 µM): 57%
O=C(NCc1ncc(C(F)(F)F)cc1Cl)c1ccc2c(c1)C1(CCS(=O)(=O)CC1)[C@H](C1CC1)N2S(=O)(=O)c1ccc(F)cc1 — remaining binding (cell-free assay, competition with immobilised ligand; 1 µM): 77%
C=CC(=O)N1CCC(C(=O)NCC(=O)N2CCN(c3nc(-c4cnc(N)nc4C(F)F)nc(N4CCOCC4)n3)CC2)CC1 — remaining binding (binding, competition with immobilised ligand; 1 µM): 71%
Cc1cnn2ncc(-c3ccnc(N(C)C)n3)c2c1 — remaining binding (binding; 1 µM): 96%
c1cncc(-c2cccc(Nc3nccc(NC4CCCCC4)n3)c2)c1 — remaining binding (binding, competition with immobilised ligand; 10 µM): 41%
CO[C@H]1CC[C@H](CNc2ccc(S(=O)(=O)NC(=O)c3ccc(N4CCN(CC5=C(c6ccc(Cl)cc6)CC(C)(C)CC5)CC4)cc3Oc3cnc4[nH]ccc4c3)cc2[N+](=O)[O-])CC1 — remaining binding (cell-free assay, competition with immobilised ligand; 1 µM): 100%
N[C@H]1CCN(c2nccc(-c3cnn4ncccc34)n2)C1 — remaining binding (binding; 1 µM): 91%
O=C(NCCCN1CCOCC1)c1ccc(Nc2nccc(-c3cc4ccccc4s3)n2)cc1 — remaining binding (binding, competition with immobilised ligand; 1 µM): 96%
C[C@@H]1CCN(c2nccc(-c3cnn4ncccc34)n2)C1 — remaining binding (binding; 1 µM): 82%
O=C(Nc1c[nH]nc1C(=O)NC1CCNCC1)c1cc(F)cc(F)c1 — remaining binding (binding, competition with immobilised ligand; 1 µM): 100%
Cc1cc(C)c(-n2ccn3nc(-c4cccnc4)cc23)cc1NC(=O)c1cc(C#N)cc(S(F)(F)(F)(F)F)c1 — remaining binding (cell-free assay, competition with immobilised ligand; 0.1 µM): 59.9%
O=C(NCCCN1CCOCC1)c1ccc(Nc2ncc(Cl)c(-c3ccc(Cl)s3)n2)cc1 — remaining binding (binding, competition with immobilised ligand; 1 µM): 52%
CC(C)(O)c1cncc(-c2nc3ccc(F)cc3n2C2CC2)c1 — remaining binding (cell-free assay, competition with immobilised ligand; 1 µM): 100%
CN(CCCC(F)(F)F)c1nccc(-c2cnn3ncccc23)n1 — remaining binding (binding; 1 µM): 100%
